A short description of data set [1]: AUCt in HIV-infected human plasma at 800 mg qd for 10 days administered in fasted condition on day 10 by HPLC with fluorescence detector. In kind it is ADME, cell-free. In outline: (§1)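 Day-10 fasted serial sampling 0–24 h after oral 800 mg once daily. Plasma from two centrifugations (390 × g, 1,090 × g, 10 min), stored −80°C; liquid-liquid extraction with tert-butyl methyl ether; HPLC C18, phosphate buffer (25 mM, pH 3)-acetonitrile, fluorescence ex 299/em 396 nm, linear 10–5,000 ng/ml. Noncompartmental: AUCτ linear trapezoidal, Cmax/Cτ by inspection, λz from terminal log-linear regression.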

The nature of data set [2]: AUCt in HIV-infected human PBMC at 800 mg qd for 10 days administered in fasted condition on day 10 by LC-MS/MS analysis. In kind it is ADME, cell-based. In outline: (§2)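 EDTA blood kept 4°C, processed within 1 h; PBMCs isolated on Ficoll gradient, washed with 0.9% NaCl, pellet stored −80°C. LC-MS/MS, calibration 0.4–150 ng/ml lysate; cell number by DNA detection. Noncompartmental analysis; AUCτ linear trapezoidal; geometric mean (range).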

Data set [3] can be described thus: Cmax in HIV-infected human plasma at 800 mg qd for 10 days administered in fasted condition on day 10 by HPLC with fluorescence detector. More on the design: dose 800 mg. In kind it is ADME, organism-based. In outline: as §1
Data set [4] in a line: Cmax in HIV-infected human PBMC at 800 mg qd for 10 days administered in fasted condition on day 10 by LC-MS/MS analysis. The class given is ADME, organism-based. Set-up: dose 800 mg. The method, boiled down: as §2
Data set [5] is described as follows: Drug concentration at the end of dosing interval in HIV-infected human plasma at 800 mg qd for 10 days administered in fasted condition on day 10 by HPLC with fluorescence detector. In kind it is ADME, cell-free. The settings on record: read-out: Ctau. In outline:
as §1

Data set [6] can be described thus: Drug concentration at the end of dosing interval in HIV-infected human PBMC at 800 mg qd for 10 days administered in fasted condition on day 10 by LC-MS/MS analysis. The class given is ADME, cell-based. The settings on record: read-out: Ctau. In outline: as §2
The nature of data set [7]: Terminal phase half life in HIV-infected human plasma at 800 mg qd for 10 days administered in fasted condition on day 10 by HPLC with fluorescence detector. The class given is ADME, cell-free. Particulars: read-out: beta t1/2 (converted). The method, boiled down:
as §1

Data set [8] in a line: Terminal phase half life in HIV-infected human PBMC at 800 mg qd for 10 days administered in fasted condition on day 10 by LC-MS/MS analysis. The class given is ADME, cell-based. The settings on record: read-out: beta t1/2 (converted). The method, boiled down:
as §2

In data set [9] the test system is PBMC. The experiment in a line: Intracellular compound distribution in ratio in HIV-infected human PBMC at AUCt by LC-MS/MS analysis. In kind it is ADME, cell-based. In outline:
(§3)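 Intracellular distribution ratio: PBMC concentration (LC-MS/MS) divided by plasma concentration (HPLC-fluorescence), computed per patient for AUCτ, Cmax and Cτ from day-10 fasted 0–24 h profiles after 800 mg once daily; reported as median (range).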

The test system of data set [10] is PBMC. The experiment in a line: Intracellular compound distribution in ratio in HIV-infected human PBMC at Cmax by LC-MS/MS analysis. In kind it is ADME, cell-based. The method, boiled down:
as §3

Data set [11] concerns PBMC. Description: Intracellular compound distribution in ratio in HIV-infected human PBMC at Ctau by LC-MS/MS analysis. The class given is ADME, cell-based. The method, boiled down: as §3
A further data set has as its system Homo sapiens. The experiment in a line: Toxicity in HIV-infected human at 800 mg qd for 10 days administered in fasted condition on day 10. Particulars: in vivo, 240 h. The class given is organism-based. In outline:
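Safety assessed on days 0 and 10 by clinical evaluation and laboratory tests (blood counts, chemistry) during 800 mg once-daily oral dosing added to ongoing antiretroviral therapy.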

The structures appear in SMILES notation.

Regarding `Cc1nnc(C(=O)NC(C)(C)c2nc(C(=O)NCc3ccc(F)cc3)c(O)c(=O)n2C)o1` [RALTEGRAVIR], the AUC(0-t) at 240 h in [1] was found to be 12200 ng·h/mL; in [2], 909 ng·h/mL. The Cmax in [3] came out at 2640 ng/mL; in [4], 199 ng/mL. The values for the concentration at 240 h in data set [5] and in data set [6] were 89 ng/mL and 7 ng/mL, respectively. Further, the results for the half-life in data set [7] and in [8] were 16 h and 11.2 h, respectively. Further, the Ratio was 0.07 in the data set on PBMC [9], 0.08 in the data set with PBMC [10] and 0.18 in the data set on PBMC [11]. Moreover, the Activity result with Homo sapiens is listed as “Non-toxic”.

By AUC(0-t) is commonly meant the area under the concentration-time curve up to a stated or last time point. A low value points to low exposure. For orientation: Cmax means the maximum level reached in the sampled fluid or tissue.

For the origin of these results see ChEMBL document CHEMBL1687825, “Plasma and intracellular (peripheral blood mononuclear cells) pharmacokinetics of once-daily raltegravir (800 milligrams) in HIV-infected patients” (Antimicrob Agents Chemother, 2011).
